Experimental findings from ChEMBL document CHEMBL1136217, “Mapping the kinase domain of Janus Kinase 3” (Bioorg Med Chem Lett, 2003) are described below.

pIC50: −log10 of the molar value. Activity calls are given as the source filed them. No cut-off for these calls is given here.

A word on the pIC50: it is −log10 of the IC50, conventionally taken in molar units. The term half-life denotes the time in which the quantity being followed falls by half. As usually defined, the Tmax is the time at which the peak concentration occurs. For orientation: AUC means concentration integrated over time.

In data set [1] the target is T1, Tyrosine-protein kinase JAK3 (Homo sapiens, UniProt P52333).
T1 sequence (P52333 whole entry): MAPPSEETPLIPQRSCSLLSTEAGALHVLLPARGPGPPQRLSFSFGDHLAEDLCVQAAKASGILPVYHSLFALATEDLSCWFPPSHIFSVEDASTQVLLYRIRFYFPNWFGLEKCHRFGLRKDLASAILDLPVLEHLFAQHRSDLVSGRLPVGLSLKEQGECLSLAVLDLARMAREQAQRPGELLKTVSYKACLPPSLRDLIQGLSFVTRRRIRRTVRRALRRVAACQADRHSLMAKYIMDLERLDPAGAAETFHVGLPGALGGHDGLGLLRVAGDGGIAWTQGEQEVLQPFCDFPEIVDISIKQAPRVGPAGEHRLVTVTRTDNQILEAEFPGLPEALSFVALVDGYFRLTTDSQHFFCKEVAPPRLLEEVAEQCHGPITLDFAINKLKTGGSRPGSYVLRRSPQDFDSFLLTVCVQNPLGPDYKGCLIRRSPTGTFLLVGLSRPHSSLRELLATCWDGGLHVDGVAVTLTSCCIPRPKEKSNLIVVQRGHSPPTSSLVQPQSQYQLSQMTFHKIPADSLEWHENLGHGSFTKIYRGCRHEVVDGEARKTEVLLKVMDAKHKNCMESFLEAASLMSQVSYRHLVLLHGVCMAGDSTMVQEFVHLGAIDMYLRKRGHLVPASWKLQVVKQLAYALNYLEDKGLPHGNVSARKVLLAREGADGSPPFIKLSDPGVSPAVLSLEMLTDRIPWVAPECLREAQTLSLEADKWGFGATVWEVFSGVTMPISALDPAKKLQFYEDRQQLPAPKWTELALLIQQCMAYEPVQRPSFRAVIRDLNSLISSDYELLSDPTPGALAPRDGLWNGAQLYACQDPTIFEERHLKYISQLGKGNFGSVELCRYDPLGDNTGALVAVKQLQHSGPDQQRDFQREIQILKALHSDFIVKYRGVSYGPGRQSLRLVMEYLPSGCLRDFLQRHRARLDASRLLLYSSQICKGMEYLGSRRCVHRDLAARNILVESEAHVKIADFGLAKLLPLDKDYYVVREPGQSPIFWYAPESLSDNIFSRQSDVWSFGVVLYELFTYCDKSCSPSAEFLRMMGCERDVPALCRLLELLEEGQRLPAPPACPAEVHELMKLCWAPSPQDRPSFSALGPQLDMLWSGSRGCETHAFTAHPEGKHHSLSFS
Nature of the data set: Inhibitory activity against Janus Kinase 3 protein tyrosine kinase.

Data set [2] has as its system CTLL. Description: Inhibitory activity against IL-2 induced proliferation in mouse CTLL cells. In kind it is functional, cell-based. The essentials:
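Murine CTLL cells were seeded at 2 × 10^4 per well without IL-2 for 6 h. At time zero, recombinant human IL-2 (10 U/mL) and inhibitor in DMSO (0.5% final) were added. [3H]-thymidine (1 µCi/well) was added at 18 h, and cells were harvested at 24 h. Proliferation was read as incorporated radioactivity by scintillation counting.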

Data set [3] relates to T-cell. Nature of the data set: Inhibitory activity against IL-2 induced proliferation in human T-cells. In kind it is functional, cell-based.
The nature of data set [4]: Terminal T1/2 following ip administration at 1 mg/kg. In kind it is ADME, organism-based. Particulars: in vivo. The arrangement: dose 1 mg/kg, route intraperitoneal.
Data set [5] can be described thus: T max following ip administration at 1 mg/kg. It is filed as ADME, organism-based. The arrangement: dose 1 mg/kg, route intraperitoneal. As to conditions: in vivo.
The nature of data set [6]: Cp max following ip administration at 1 mg/kg. It is filed as ADME, organism-based. More on the design: dose 1 mg/kg, route intraperitoneal. Particulars: plasma, read-out: Cp max.
The nature of data set [7]: Area under curve (AUC) following ip administration at 1 mg/kg. In kind it is ADME, organism-based. The arrangement: dose 1 mg/kg, route intraperitoneal. Particulars: in vivo.
Data set [8] deals with T-cell. Description: Inhibitory activity against IL-2 induced proliferation of human T-cells. In kind it is functional, cell-based.
Data set [9] deals with Tyrosine-protein kinase JAK3 (Mus musculus) (UniProt Q62137). Particulars: at 3 µM.
Data set [10] deals with CTLL. Nature of the data set: Inhibitory activity against IL-2 induced proliferation of mouse CTLL cells. It is filed as functional, cell-based.

Chain of Tyrosine-protein kinase JAK3 (Mus musculus) (Q62137 whole entry, looked up): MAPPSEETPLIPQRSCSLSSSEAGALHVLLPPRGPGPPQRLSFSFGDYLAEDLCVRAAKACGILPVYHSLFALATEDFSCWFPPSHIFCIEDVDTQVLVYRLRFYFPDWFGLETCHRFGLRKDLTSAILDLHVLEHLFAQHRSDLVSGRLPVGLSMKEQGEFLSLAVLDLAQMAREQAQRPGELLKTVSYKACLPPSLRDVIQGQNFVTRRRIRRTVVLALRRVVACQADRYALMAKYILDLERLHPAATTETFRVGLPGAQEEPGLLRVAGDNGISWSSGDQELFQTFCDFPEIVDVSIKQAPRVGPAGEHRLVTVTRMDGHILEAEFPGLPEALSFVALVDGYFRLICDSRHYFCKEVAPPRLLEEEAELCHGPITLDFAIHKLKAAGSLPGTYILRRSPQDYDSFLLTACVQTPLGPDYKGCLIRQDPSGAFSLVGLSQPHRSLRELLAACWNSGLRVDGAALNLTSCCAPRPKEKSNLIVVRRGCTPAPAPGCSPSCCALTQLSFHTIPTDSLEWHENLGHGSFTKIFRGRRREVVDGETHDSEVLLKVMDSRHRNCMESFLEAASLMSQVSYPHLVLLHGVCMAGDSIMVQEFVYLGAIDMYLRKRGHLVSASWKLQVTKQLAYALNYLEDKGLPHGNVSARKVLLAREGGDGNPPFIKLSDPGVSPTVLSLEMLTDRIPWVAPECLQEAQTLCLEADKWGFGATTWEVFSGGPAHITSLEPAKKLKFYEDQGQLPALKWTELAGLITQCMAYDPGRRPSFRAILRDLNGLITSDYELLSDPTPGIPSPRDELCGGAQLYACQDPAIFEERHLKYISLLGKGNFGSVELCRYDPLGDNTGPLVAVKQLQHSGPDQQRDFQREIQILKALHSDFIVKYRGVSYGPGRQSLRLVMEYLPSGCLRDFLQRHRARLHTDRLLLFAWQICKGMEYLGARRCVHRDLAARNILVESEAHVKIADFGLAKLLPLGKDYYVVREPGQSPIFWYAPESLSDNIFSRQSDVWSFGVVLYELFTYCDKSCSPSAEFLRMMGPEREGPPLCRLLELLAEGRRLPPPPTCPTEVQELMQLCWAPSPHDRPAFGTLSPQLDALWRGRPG

In data set [1], `O=C1Nc2ccc(C(=O)c3cccs3)cc2/C1=C/c1ccccc1` had a pIC50 of 5.64. Take `O=C1Nc2ncc(-c3cccnc3)cc2/C1=C/c1ccc[nH]1`: the pIC50 with CTLL [2] was 5.64; with T-cell [3], 5.70.

`O=C1Nc2ccc(-c3cccnc3)cc2/C1=C/c1ccc[nH]1` showed a half-life in data set [4] of 180 min. Also, the Tmax in data set [5] amounted to 30 min. In addition, the Cmax in data set [6] was 600 ng/mL. Further, the exposure (AUC) in data set [7] worked out at 7690 ng·h/mL. In [1], `O=C1Nc2ccc(C(=O)c3cccs3)cc2/C1=C/c1ccc[nH]1` had a negative-log IC50 (pIC50) of 7.59. Same read-out and setting: the value for `O=C1Nc2ccc([N+](=O)[O-])cc2/C1=C/c1ccc[nH]1` was 6.15. `O=C1Nc2ccc(C(=O)c3cccnc3)cc2/C1=C/c1ccc[nH]1` had a negative logarithm of the IC50 (pIC50) in [1] of 6.77. In the case of `O=C1Nc2ccc(NC(=O)c3ccccc3)cc2/C1=C/c1ccc[nH]1`, the pIC50 in data set [1] was 6.06. On to `O=C1Nc2ccc(C(=O)c3cccs3)cc2/C1=C/C(=O)c1ccc[nH]1`, for which the pIC50 in [1] is 6.59. The same measure, in the same setting: the value for `CS(=O)(=O)c1ccc(/C=C2\C(=O)Nc3ccc(C(=O)c4cccs4)cc32)cc1` was 5.15. Turning to `O=C1Nc2ccc(-c3cccnc3)nc2/C1=C/c1ccc[nH]1`, the values for the negative-log IC50 (pIC50) (in data set [1]; in the data set with T-cell [8]; in the data set on CTLL [10]) were 6.63, 6.15 and 6.04, respectively. For the same compound, the inhibition result in data set [9] is “Active”. On to `CN(C)c1ccc(/C=C2\C(=O)Nc3ccc(C(=O)c4cccs4)cc32)cc1`, for which the negative logarithm of the IC50 (pIC50) in data set [1] was 6.70. Still for that read-out and setting: the value for `O=C1Nc2ccc(C(=O)c3cccs3)cc2/C1=C/c1ccc(F)cc1` was 5.31; that for `O=C1Nc2ccc(C(O)c3cccs3)cc2/C1=C/c1ccc[nH]1` (centres undefined) was 6.72; that for `O=C1Nc2ccc(C(=O)O)cc2/C1=C/c1ccc[nH]1` was 6.67. In data set [1], `CN(C)C(=O)c1ccc2c(c1)/C(=C/c1ccc[nH]1)C(=O)N2` had a negative-log IC50 (pIC50) of 6.68. For `CC(=O)Nc1ccc(/C=C2\C(=O)Nc3ccc(C(=O)c4cccs4)cc32)cc1`, the pIC50 in data set [1] was 6.15. As for `O=C1Nc2cnc(-c3cccnc3)cc2/C1=C/c1ccc[nH]1`, the pIC50 with T-cell [8] was 7.52; in the data set with CTLL [10], 6.35. Further, the half-life in data set [4] was 198 min. In [5], the Tmax stood at 30 min. Also, in [6], the Cmax was determined as 700 ng/mL. This compound showed an area under the curve (AUC) in data set [7] of 4580 ng·h/mL.
